Experimental data from ChEMBL document CHEMBL4680104, “Structure-Based Optimization of Small-Molecule Inhibitors for the β-Catenin/B-Cell Lymphoma 9 Protein-Protein Interaction” (J Med Chem, 2018).
Activity calls are given as the source filed them. The rule behind the calls is not given here.

Assays:
SW480 [1] = experiment: Cytotoxic activity in human SW480 cells at 800 uM incubated for 4 hrs by LDH release assay; format: cell-based; details: sw480, 4 h
How it was run: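 SW480 cells were seeded at 2 × 10^4 cells/well and kept overnight at 37 °C. They were then exposed to a range of inhibitor concentrations for 4 h. LDH in the culture supernatant was measured with a diagnostic kit by absorbance at 490 nm. Percent cytotoxicity was calculated from experimental release against maximum release, with background subtracted. Run in triplicate.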

[2] = target: T1, beta-catenin-B-cell lymphoma 9 protein complex (Homo sapiens, UniProt P35222); experiment: Inhibition of protein interaction between C-terminal 6x-histidine tagged full-length beta-catenin (1 to 781 residues) (unknown origin)/N-terminal biotinylated human BCL9 ( 350 to 375 residues) incubated for 1 hr by Alpha-screen competitive inhibition assay; format: protein-complex assay
T1 sequence (P35222 whole entry): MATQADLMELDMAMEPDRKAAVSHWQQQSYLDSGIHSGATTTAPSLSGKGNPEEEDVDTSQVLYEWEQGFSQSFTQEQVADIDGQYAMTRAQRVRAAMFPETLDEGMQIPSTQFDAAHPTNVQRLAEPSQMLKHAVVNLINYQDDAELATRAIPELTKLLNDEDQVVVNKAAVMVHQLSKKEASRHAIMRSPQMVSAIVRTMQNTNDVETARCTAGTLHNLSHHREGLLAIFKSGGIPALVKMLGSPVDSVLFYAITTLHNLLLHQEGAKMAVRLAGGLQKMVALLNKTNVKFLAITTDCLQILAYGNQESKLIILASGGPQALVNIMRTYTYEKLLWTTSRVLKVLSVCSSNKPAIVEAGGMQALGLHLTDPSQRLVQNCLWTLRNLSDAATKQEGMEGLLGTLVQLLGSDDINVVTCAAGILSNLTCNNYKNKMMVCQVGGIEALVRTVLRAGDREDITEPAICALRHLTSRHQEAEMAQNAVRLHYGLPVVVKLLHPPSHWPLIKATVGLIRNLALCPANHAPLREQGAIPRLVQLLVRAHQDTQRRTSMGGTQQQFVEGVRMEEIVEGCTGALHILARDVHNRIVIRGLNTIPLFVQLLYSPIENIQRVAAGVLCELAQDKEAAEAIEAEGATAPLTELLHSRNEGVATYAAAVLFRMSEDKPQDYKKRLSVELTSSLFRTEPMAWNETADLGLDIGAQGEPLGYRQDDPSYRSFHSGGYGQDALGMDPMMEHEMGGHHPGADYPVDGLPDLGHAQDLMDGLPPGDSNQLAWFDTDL
T1 sequence (O00512 whole entry): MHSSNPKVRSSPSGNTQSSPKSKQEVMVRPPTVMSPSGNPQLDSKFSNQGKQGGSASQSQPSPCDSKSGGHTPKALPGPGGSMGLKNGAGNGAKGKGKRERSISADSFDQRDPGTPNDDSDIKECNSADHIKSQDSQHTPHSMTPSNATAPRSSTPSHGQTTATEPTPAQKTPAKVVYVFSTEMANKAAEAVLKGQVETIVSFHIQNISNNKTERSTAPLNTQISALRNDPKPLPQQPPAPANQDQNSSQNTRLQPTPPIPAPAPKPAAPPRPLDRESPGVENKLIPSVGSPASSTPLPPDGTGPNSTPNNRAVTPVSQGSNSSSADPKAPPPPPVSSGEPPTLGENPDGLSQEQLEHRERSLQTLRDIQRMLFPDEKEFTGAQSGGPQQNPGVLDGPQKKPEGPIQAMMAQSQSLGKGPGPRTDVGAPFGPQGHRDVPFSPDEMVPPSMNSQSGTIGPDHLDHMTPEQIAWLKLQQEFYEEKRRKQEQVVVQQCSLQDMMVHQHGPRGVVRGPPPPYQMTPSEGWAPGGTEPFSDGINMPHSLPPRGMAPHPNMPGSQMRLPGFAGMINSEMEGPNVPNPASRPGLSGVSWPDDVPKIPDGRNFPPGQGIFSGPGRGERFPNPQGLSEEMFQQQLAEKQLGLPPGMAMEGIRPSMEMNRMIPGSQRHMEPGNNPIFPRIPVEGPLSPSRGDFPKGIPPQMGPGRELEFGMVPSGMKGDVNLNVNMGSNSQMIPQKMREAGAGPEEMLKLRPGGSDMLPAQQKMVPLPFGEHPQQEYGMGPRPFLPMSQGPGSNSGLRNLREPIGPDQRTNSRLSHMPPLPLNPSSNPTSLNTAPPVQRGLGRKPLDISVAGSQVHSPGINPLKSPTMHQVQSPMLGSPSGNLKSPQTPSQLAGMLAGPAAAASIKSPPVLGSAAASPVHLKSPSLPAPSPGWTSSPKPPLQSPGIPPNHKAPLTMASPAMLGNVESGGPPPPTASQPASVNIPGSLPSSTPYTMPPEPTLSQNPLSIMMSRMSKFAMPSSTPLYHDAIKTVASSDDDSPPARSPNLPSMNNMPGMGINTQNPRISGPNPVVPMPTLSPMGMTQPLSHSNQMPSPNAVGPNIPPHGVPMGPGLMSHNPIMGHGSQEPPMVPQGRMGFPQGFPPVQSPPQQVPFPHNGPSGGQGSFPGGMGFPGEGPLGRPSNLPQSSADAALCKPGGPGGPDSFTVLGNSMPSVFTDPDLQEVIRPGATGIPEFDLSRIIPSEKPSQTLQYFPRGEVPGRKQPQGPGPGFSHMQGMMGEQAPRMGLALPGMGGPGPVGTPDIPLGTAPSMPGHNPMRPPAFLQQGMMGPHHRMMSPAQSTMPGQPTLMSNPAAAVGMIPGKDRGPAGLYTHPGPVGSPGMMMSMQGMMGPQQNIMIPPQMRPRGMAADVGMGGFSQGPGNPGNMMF
How it was run: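 Full-length β-catenin (residues 1–781) with a C-terminal His6 tag was expressed in E. coli BL21(DE3) after IPTG induction at 20 °C. It was purified by Ni-NTA, anion-exchange and size-exclusion chromatography. For the assay, 40 nM β-catenin was preincubated for 30 min at 4 °C with 5 nM biotinylated BCL9 or 10 nM biotinylated E-cadherin. Inhibitor was then added for 1 h at 4 °C, followed by 10 μg/mL donor and acceptor beads for 1 h at 4 °C. IC50 was obtained by nonlinear fit and converted to Ki by the Nikolovska-Coleska method. Triplicate, mean ± SD.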

SW480 [3] = experiment: Cytotoxicity in human SW480 cells assessed as reduction in cell viability incubated for 72 hrs by MTS assay; format: functional, cell-based; details: SW480, 72 h
How it was run: (§1)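 Cells seeded at 5 × 10^3 cells/well, kept overnight at 37 °C, then exposed to inhibitors at various concentrations for 72 h. Viability read with a freshly mixed PMS (0.92 mg/mL) : MTS (2 mg/mL) reagent at 1:19, incubated 3 h at 37 °C, A490 measured. […] Triplicate; mean ± SD.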

[4] = target: T1, beta-catenin-B-cell lymphoma 9 protein complex; experiment: Inhibition of protein interaction between beta-catenin (unknown origin)/BCL9 in human SW480 cells transfected with beta-catenin assessed as reduction in Wnt/beta-catenin transactivation incubated for 24 hrs by Wnt-responsive TOP-Flash luciferase reporter assay; format: cell-based
HCT-116 = experiment: Cytotoxicity in human HCT-116 cells assessed as reduction in cell viability incubated for 72 hrs by MTS assay; format: functional, cell-based; details: HCT-116, 72 h; how it was run: as §1
MDA-MB-231 = experiment: Cytotoxicity in human MDA-MB-231 cells assessed as reduction in cell viability incubated for 72 hrs by MTS assay; format: functional, cell-based; details: MDA-MB-231, 72 h
How it was run: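 Triple-negative breast cancer line seeded at 5 × 10^3 cells/well, held overnight at 37 °C, then exposed to inhibitor over a concentration range for 72 h. Viability read out with a fresh 1:19 mix of PMS (0.92 mg/mL) and MTS (2 mg/mL), incubated 3 h at 37 °C, A490 measured.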

[5] = Inhibition of protein interaction between beta-catenin D145A/E155A mutant (unknown origin)/N-terminal biotinylated human BCL9 ( 350 to 375 residues) incubated for 1 hr by Alpha-screen competitive inhibition assay
[6] = Inhibition of protein interaction between beta-catenin D145A mutant (unknown origin)/N-terminal biotinylated human BCL9 ( 350 to 375 residues) incubated for 1 hr by Alpha-screen competitive inhibition assay
[7] = Inhibition of protein interaction between beta-catenin K181A mutant (unknown origin)/N-terminal biotinylated human BCL9 ( 350 to 375 residues) incubated for 1 hr by Alpha-screen competitive inhibition assay
A549 = experiment: Cytotoxicity in human A549 cells assessed as reduction in cell viability incubated for 72 hrs by MTS assay; format: functional, cell-based; details: A549, 72 h; how it was run: as §1
[8] = target: T1, beta-catenin-B-cell lymphoma 9 protein complex; experiment: Inhibition of protein interaction between beta-catenin (unknown origin)/BCL9 in HEK293 cells transfected with beta-catenin assessed as reduction in Wnt/beta-catenin transactivation incubated for 24 hrs by Wnt-responsive TOP-Flash luciferase reporter assay; format: cell-based
How it was run: (§2)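 HEK293 cells were cotransfected using FuGENE6 with 45 ng TOPFlash or FOPFlash reporter, 135 ng pcDNA3.1-β-catenin and 20 ng pCMV-RL normalization reporter. After 24 h in DMEM with 10% FBS at 37 °C, inhibitors or DMSO were added for 24 h. Reporter activity was read with a dual luciferase system, normalized, and compared with DMSO-treated cells. Triplicate.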

[9] = target: T2, beta-catenin-B-cell lymphoma 9 protein complex (Homo sapiens) (UniProt P35222+O00512); experiment: Inhibition of protein interaction between beta-catenin (unknown origin)/BCL9 in HEK293 cells transfected with beta-catenin assessed as reduction in Wnt/beta-catenin transactivation incubated for 24 hrs by Wnt-responsive FOP-Flash luciferase reporter assay; format: cell-based; how it was run: as §2
[10] = target: T2, beta-catenin-B-cell lymphoma 9 protein complex (Homo sapiens); experiment: Inhibition of protein interaction between beta-catenin (unknown origin)/BCL9 in human HEK293 cells transfected with beta-catenin assessed as reduction in Wnt/beta-catenin transactivation incubated for 24 hrs by Wnt-responsive FOP-Flash luciferase reporter assay

Row | Structure (SMILES) | Activity (SW480 [1]) | Ki [2] [µM] | IC50 (SW480 [3]) [µM] | IC50 [4] [µM] | IC50 (HCT-116) [µM] | IC50 (MDA-MB-231) [µM] | Ki [5] [µM] | Ki [6] [µM] | Ki [7] [µM] | IC50 (A549) [µM] | IC50 [8] [µM] | inhibition [9] | inhibition [10]
1 | Cl.Cl.NC(=O)c1cccc(-c2cc(NC(=O)c3ccc(O[C@H]4CCNC4)c(-c4ccc(F)c(F)c4)c3)ccc2O[C@H]2CCNC2)c1 | Non-Toxic | 5.6 | 190 |  |  |  |  |  |  |  |  |  | 
2 | Cl.Cl.O=C(O)c1ccc(-c2cc(NC(=O)c3ccc(O[C@H]4CCNC4)c(-c4ccc(F)c(F)c4)c3)ccc2O[C@H]2CCNC2)cc1 | Non-Toxic | 3.7 | > 400 | 391 | > 400 |  |  |  |  |  |  |  | 
3 | Cl.Cl.O=C(O)c1ccc(F)c(-c2cc(NC(=O)c3ccc(O[C@H]4CCNC4)c(-c4ccc(F)c(F)c4)c3)ccc2O[C@H]2CCNC2)c1 | Non-Toxic | 12 | > 400 | > 400 | > 400 |  |  |  |  |  |  |  | 
4 | CC(=O)Nc1cccc(-c2cc(NC(=O)c3ccc(O[C@H]4CCNC4)c(-c4ccc(F)c(F)c4)c3)ccc2O[C@H]2CCNC2)c1.Cl.Cl | Non-Toxic | 5.2 | 160 |  |  |  |  |  |  |  |  |  | 
5 | Cl.Cl.NC(=O)c1ccc(-c2cc(NC(=O)c3ccc(O[C@H]4CCNC4)c(-c4ccc(F)c(F)c4)c3)ccc2O[C@H]2CCNC2)cc1 | Non-Toxic | 4.7 | 160 |  |  |  |  |  |  |  |  |  | 
6 | Cl.Cl.O=C(Nc1ccc(O[C@H]2CCNC2)c(-c2cccc(-c3nn[nH]n3)c2)c1)c1ccc(O[C@H]2CCNC2)c(-c2ccc(F)c(F)c2)c1 | Non-Toxic | 1 | 140 |  | 190 | 92 | 18 | 6.5 | 4.9 | 410 |  |  | 
7 | CS(=O)(=O)Nc1cccc(-c2cc(NC(=O)c3ccc(O[C@H]4CCNC4)c(-c4ccc(F)c(F)c4)c3)ccc2O[C@H]2CCNC2)c1.Cl.Cl | Non-Toxic | 5.9 | 95 |  |  |  |  |  |  |  |  |  | 
8 | Cl.Cl.NS(=O)(=O)c1ccc(-c2cc(NC(=O)c3ccc(O[C@H]4CCNC4)c(-c4ccc(F)c(F)c4)c3)ccc2O[C@H]2CCNC2)cc1 | Non-Toxic | 5.6 | 220 | > 200 |  |  |  |  |  |  | > 200 |  | 
9 | Cl.Cl.O=C(Nc1ccc(O[C@H]2CCNC2)c(-c2ccc(-c3nn[nH]n3)cc2)c1)c1ccc(O[C@H]2CCNC2)c(-c2ccc(F)c(F)c2)c1 | Non-Toxic | 4.6 | 86 |  |  |  |  |  |  |  |  |  | 
10 | Fc1ccc(-c2cc(-c3cnc4cc(O[C@H]5CCNC5)c(-c5ccc(F)c(F)c5)cc4c3)ccc2O[C@H]2CCNC2)cc1 |  | 2.2 | 1.7 | 7.9 | 2.2 | 3.1 |  |  |  | 7.5 | 14 | Active | Active
11 | Cl.Cl.O=C(O)c1cccc(-c2cc(NC(=O)c3ccc(O[C@H]4CCNC4)c(-c4ccc(F)c(F)c4)c3)ccc2O[C@H]2CCNC2)c1 | Non-Toxic | 5.4 | > 400 | 368 | > 400 |  |  |  |  |  |  |  | 
